{"source": "ChEMBL document CHEMBL5647699", "about": "“Discovery of a chemical probe for PRDM9” (Nat Commun, 2019)", "key": {"[1]": {"molecular_target": "Histamine H3 receptor (Homo sapiens) (UniProt Q9Y5N1)", "sequence (Q9Y5N1 whole entry)": "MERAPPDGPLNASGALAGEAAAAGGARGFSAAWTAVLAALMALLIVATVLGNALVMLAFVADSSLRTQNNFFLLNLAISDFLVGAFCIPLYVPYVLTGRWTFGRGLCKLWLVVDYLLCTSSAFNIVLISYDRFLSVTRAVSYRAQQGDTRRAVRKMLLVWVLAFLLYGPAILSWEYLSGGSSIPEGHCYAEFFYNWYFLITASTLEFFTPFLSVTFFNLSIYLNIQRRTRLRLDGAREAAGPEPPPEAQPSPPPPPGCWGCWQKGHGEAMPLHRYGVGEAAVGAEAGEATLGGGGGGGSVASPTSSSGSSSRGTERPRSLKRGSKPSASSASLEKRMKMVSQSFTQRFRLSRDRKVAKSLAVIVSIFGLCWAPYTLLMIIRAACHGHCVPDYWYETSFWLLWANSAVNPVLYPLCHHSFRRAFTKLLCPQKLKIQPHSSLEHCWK", "experiment": "Agonist activity at Histamine H3 (unknown origin) by Glo Sensor assay", "type": "functional"}, "[2]": {"test_system": "MCF7", "experiment": "Cytotoxicity against human MCF7 cells assessed as reduction in cell viability at 10 uM measured on day 5 by IncuCyte zoom live-cell imaging analysis", "type": "functional, cell-based", "details": "time 5.0 day", "outline": "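MCF7 cells seeded, treated next day with 10 μM compound in a 5-day proliferation assay; cell number counted by live-cell imaging after Vybrant DyeCycle Green staining.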"}, "[3]": {"molecular_target": "Histone-lysine N-methyltransferase PRDM9 (Homo sapiens) (UniProt Q9NQV7)", "sequence (Q9NQV7 whole entry, the tested form may be a part)": "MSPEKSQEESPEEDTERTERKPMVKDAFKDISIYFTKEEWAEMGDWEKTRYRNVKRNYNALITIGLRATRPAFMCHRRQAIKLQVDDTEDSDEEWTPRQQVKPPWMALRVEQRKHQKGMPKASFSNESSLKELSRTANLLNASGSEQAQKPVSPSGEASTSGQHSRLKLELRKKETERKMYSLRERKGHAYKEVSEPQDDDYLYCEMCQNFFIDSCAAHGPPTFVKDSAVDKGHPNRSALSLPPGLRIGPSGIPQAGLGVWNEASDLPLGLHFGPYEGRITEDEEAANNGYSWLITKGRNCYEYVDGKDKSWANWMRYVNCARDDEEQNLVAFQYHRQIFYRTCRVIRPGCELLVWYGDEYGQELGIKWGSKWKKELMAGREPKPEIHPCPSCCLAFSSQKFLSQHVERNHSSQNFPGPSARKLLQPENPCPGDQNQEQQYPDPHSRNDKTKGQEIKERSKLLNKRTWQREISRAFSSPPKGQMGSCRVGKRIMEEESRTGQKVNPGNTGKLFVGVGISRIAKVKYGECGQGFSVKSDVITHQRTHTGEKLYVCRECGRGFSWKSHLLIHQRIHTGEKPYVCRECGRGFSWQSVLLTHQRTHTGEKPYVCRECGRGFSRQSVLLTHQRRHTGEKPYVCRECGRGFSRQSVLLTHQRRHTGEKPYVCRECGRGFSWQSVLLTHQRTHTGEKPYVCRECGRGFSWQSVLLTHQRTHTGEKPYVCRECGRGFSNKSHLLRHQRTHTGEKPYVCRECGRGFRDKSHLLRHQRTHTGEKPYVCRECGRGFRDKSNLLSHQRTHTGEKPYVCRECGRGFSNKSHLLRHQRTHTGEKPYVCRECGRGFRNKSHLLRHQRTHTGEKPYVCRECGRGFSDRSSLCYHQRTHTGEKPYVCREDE", "experiment": "Inhibition of FLAG tagged PRDM9 transfected in human MCF7 cells cotransfected with H3-GFP assessed as inhibition of trimethylation H3K4 at upto 10 uM measured after 20 hrs by Western blot analysis", "type": "cell-based"}, "[4]": {"test_system": "HEK-293T", "experiment": "Cytotoxicity against HEK293T cells at 10 uM measured after 4 days by IncuCyte zoom live-cell imaging analysis", "type": "toxicity, cell-based", "details": "human, 96 h, time 4 day"}, "[5]": {"molecular_target": "Histone-lysine N-methyltransferase PRDM9 (Homo sapiens) (UniProt Q9NQV7)", "experiment": "Binding affinity to PRDM9 (unknown origin) (195 to 415 residues) at 20 uM measured at 60 to 120 secs in presence of SAH by surface plasmon resonance assay", "details": "time 60-120 sec"}, "[6]": {"test_system": "RPMI-8226", "experiment": "Cytotoxicity against human RPMI-8226 cells at upto 30 uM measured for 3 to 6 days by celltiter glo assay", "type": "functional, cell-based", "details": "time 3-6 day"}, "[7]": {"molecular_target": "Alpha-2B adrenergic receptor (Homo sapiens) (UniProt P18089)", "sequence (P18089 whole entry)": "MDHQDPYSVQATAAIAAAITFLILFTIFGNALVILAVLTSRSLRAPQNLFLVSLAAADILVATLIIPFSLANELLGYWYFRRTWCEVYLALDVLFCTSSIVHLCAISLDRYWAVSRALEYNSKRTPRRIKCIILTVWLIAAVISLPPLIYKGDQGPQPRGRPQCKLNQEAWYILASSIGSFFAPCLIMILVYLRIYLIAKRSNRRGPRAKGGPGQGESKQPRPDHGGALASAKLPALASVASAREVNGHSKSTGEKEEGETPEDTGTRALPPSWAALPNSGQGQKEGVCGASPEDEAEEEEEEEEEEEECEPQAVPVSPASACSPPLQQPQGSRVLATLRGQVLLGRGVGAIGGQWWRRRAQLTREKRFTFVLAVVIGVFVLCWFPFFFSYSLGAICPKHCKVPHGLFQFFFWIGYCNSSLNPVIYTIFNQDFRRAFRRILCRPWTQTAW", "experiment": "Antagonist activity against adrenergic alpha 2b receptor (unknown origin) by Glo Sensor assay", "type": "functional"}, "[8]": {"test_system": "HEK-293T", "experiment": "Cytotoxicity against HEK293T cells at 3 uM measured after 24 hrs by IncuCyte zoom live-cell imaging analysis", "type": "toxicity, cell-based", "details": "human", "outline": "(§1)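 HEK293T cells seeded, treated next day with compound for 1 day; cell number counted by live-cell imaging after Vybrant DyeCycle Green staining; mean ± sd, n = 3.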"}, "[9]": {"test_system": "HEK-293T", "experiment": "Cytotoxicity against HEK293T cells at 3 uM measured after 4 days by IncuCyte zoom live-cell imaging analysis", "type": "toxicity, cell-based", "details": "human, 96 h, time 4 day"}, "[10]": {"molecular_target": "Histone-lysine N-methyltransferase PRDM9 (Homo sapiens) (UniProt Q9NQV7)", "experiment": "Inhibition of PRDM9 (unknown origin) in presence of SAH"}, "[11]": {"test_system": "CAL-85-1", "experiment": "Cytotoxicity against human CAL-85-1 cells at upto 30 uM measured for 3 to 6 days by celltiter glo assay", "type": "functional, cell-based", "details": "time 3-6 day"}, "[12]": {"molecular_target": "Histone-lysine N-methyltransferase PRDM9 (Homo sapiens) (UniProt Q9NQV7)", "experiment": "Inhibition of PRDM9 (unknown origin) at 1 to 10 uM", "details": "dose 1-10 µM"}, "[13]": {"test_system": "Spermatocyte", "experiment": "Induction of meiotic defect in wild type mouse spermatocyte assessed as non homologous synapsis by SYCP1/SYCP3 staining based immunofluorescence assay", "type": "functional, cell-based"}, "[14]": {"test_system": "SK-MM-2", "experiment": "Cytotoxicity against human SK-MM-2 cells at upto 30 uM measured for 3 to 6 days by celltiter glo assay", "type": "functional, cell-based", "details": "time 3-6 day"}, "[15]": {"molecular_target": "Histone-lysine N-methyltransferase PRDM9 (Homo sapiens) (UniProt Q9NQV7)", "experiment": "Binding affinity to PRDM9 (unknown origin) assessed as thermal stability by measuring change in melting temperature at 250 uM by SYPRO orange dye based differential scanning fluorimetry", "outline": "(§2)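 DSF with 250 μM compound; proteins at 0.02 mg mL⁻¹ final in 0.1 M HEPES pH 7.5, 150 mM NaCl with 2 mM SAM; ΔTm (Tm ligand − Tm apo) above 2 °C taken as binding.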"}, "[16]": {"molecular_target": "Muscarinic acetylcholine receptor M2 (Homo sapiens) (UniProt P08172)", "sequence (P08172 whole entry)": "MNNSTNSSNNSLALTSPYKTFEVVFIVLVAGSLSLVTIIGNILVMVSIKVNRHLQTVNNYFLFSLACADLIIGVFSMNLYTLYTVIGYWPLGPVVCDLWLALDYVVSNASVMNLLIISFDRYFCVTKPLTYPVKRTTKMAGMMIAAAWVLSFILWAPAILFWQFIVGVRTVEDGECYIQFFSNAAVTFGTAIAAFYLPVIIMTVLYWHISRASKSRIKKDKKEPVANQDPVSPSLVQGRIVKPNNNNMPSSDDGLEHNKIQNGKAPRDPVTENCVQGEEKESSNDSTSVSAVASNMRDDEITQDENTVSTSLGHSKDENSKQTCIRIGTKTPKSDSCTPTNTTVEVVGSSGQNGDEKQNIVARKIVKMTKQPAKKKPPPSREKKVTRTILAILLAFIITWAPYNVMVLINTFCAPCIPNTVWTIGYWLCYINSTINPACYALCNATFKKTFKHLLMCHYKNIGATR", "experiment": "Antagonist activity against muscarinic M2 receptor (unknown origin) by Glo Sensor assay", "type": "functional"}, "[17]": {"test_system": "HEK-293T", "experiment": "Cytotoxicity against HEK293T cells at 10 uM measured after 24 hrs by IncuCyte zoom live-cell imaging analysis", "type": "toxicity, cell-based", "details": "human", "outline": "as §1"}, "[18]": {"molecular_target": "Mu-type opioid receptor (Homo sapiens) (UniProt P35372)", "sequence (P35372 whole entry)": "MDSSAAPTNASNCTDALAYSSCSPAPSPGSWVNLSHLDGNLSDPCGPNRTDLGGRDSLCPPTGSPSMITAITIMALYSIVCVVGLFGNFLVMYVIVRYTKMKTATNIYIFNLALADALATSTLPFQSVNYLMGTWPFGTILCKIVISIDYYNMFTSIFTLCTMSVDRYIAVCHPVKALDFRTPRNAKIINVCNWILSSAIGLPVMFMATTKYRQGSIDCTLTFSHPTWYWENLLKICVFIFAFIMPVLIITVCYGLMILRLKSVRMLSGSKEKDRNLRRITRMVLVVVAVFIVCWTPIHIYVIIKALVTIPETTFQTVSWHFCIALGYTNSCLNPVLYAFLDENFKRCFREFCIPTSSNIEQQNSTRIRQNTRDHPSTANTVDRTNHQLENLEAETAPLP", "experiment": "Agonist activity at MOR receptor (unknown origin) by Glo Sensor assay", "type": "functional"}, "[19]": {"test_system": "Spermatocyte", "experiment": "Induction of meiotic defect in wild type mouse spermatocyte assessed as effect on paring of chromosomal homolog by SYCP1/SYCP3 staining based immunofluorescence assay", "type": "functional, cell-based"}, "[20]": {"test_system": "HCC1143", "experiment": "Cytotoxicity against human HCC1143 cells at upto 30 uM measured for 3 to 6 days by celltiter glo assay", "type": "functional, cell-based", "details": "time 3-6 day"}, "[21]": {"molecular_target": "Alpha-2B adrenergic receptor (Homo sapiens) (UniProt P18089)", "experiment": "Agonist activity at adrenergic alpha 2b receptor (unknown origin) by Glo Sensor assay", "type": "functional"}, "[22]": {"test_system": "Histone-lysine N-methyltransferase PRDM9 (Homo sapiens), Q9NQV7 [UNDEFINED MUTATION]", "sequence (Q9NQV7 whole entry, looked up, change not shown)": "as the sequence (Q9NQV7 whole entry, the tested form may be a part) above", "experiment": "Inhibition of PRDM9 mutant (unknown origin) expressed in […] cells assessed as reduction in H3k4me3 expression at TSS region of endogenous chromatin at 2.5 to 10 uM measured after 48 hrs by ChIP qPCR analysis", "type": "cell-based", "details": "HEK293T, dose 2.5-10 µM", "outline": "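HEK293T cells transfected with empty vector, wild-type or catalytically dead PRDM9 and treated with 0.1% DMSO or compound for 48 h; formaldehyde fixed, sonicated chromatin (50 μg) immunoprecipitated with anti-H3K4me3 or anti-H3; qPCR at PRDM9-bound and control loci; mean ± s.d. of technical replicates, representative of two experiments.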"}, "[23]": {"molecular_target": "Histone-lysine N-methyltransferase PRDM9 (Homo sapiens) (UniProt Q9NQV7)", "experiment": "Inhibition of FLAG tagged PRDM9 transfected in HEK293T cells assessed as reduction in trimethylation of endogenous H3K4 measured after 20 hrs by Western blot analysis", "type": "cell-based", "details": "dose <= 10.0 µM"}, "[24]": {"test_system": "HCC1806", "experiment": "Cytotoxicity against human HCC1806 cells at upto 30 uM measured for 3 to 6 days by celltiter glo assay", "type": "functional, cell-based", "details": "time 3-6 day"}, "[25]": {"molecular_target": "Histone-lysine N-methyltransferase PRDM7 (Homo sapiens) (UniProt Q9NQW5)", "sequence (Q9NQW5 whole entry)": "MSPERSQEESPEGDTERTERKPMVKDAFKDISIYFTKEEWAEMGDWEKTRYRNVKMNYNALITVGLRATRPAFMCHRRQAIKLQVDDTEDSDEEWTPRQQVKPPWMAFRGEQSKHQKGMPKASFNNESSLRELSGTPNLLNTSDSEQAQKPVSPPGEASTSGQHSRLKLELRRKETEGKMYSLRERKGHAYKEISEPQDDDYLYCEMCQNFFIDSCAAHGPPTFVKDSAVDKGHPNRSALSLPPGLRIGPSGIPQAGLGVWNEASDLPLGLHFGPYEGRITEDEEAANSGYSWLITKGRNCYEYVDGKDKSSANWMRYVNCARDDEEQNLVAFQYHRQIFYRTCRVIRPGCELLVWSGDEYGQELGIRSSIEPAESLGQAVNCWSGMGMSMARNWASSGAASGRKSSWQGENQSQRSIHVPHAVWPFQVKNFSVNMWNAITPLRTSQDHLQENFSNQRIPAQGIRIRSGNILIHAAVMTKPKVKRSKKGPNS", "experiment": "Binding affinity to PRDM7 (unknown origin) assessed as thermal stability by measuring change in melting temperature at 250 uM by SYPRO orange dye based differential scanning fluorimetry", "outline": "as §2"}, "[26]": {"molecular_target": "Mu-type opioid receptor (Homo sapiens) (UniProt P35372)", "experiment": "Antagonist activity against MOR receptor (unknown origin) by Glo Sensor assay", "type": "functional"}, "[27]": {"test_system": "MDA-MB-436", "experiment": "Cytotoxicity against human MDA-MB-436 cells at upto 30 uM measured for 3 to 6 days by celltiter glo assay", "type": "functional, cell-based", "details": "time 3-6 day"}, "[28]": {"molecular_target": "Muscarinic acetylcholine receptor M2 (Homo sapiens) (UniProt P08172)", "experiment": "Agonist activity at muscarinic M2 receptor (unknown origin) by Glo Sensor assay", "type": "functional"}, "[29]": {"molecular_target": "Histone-lysine N-methyltransferase PRDM9 (Homo sapiens) (UniProt Q9NQV7)", "experiment": "Inhibition of FLAG tagged PRDM9 transfected in HEK293T cells assessed as reduction in trimethylation of ectopic H3K4 measured after 20 hrs by Western blot analysis", "type": "cell-based", "details": "dose <= 10.0 µM"}}, "note": "Activity calls are given as the source filed them. The rule behind the calls is not given here.", "data": [{"smiles": "COc1cc(OC)cc(-c2noc(N3CCN(C)C4(CCN(c5ccnc(C)c5)CC4)C3)n2)c1", "values": [{"measurement": "Activity", "setting": "[1]", "value": "inactive"}, {"measurement": "Activity", "setting": "[2]", "value": "inactive"}, {"measurement": "inhibition", "setting": "[3]", "value": "Active"}, {"measurement": "Activity", "setting": "[4]", "value": "Toxic"}, {"measurement": "Activity", "setting": "[5]", "value": "inactive"}, {"measurement": "Activity", "setting": "[6]", "value": "inactive"}, {"measurement": "Activity", "setting": "[7]", "value": "inactive"}, {"measurement": "Activity", "setting": "[8]", "value": "Non-Toxic"}, {"measurement": "Activity", "setting": "[9]", "value": "Non-Toxic"}, {"measurement": "inhibition", "setting": "[10]", "value": "inactive"}, {"measurement": "Activity", "setting": "[11]", "value": "inactive"}, {"measurement": "inhibition", "setting": "[12]", "value": "Active"}, {"measurement": "Activity", "setting": "[13]", "value": "Active"}, {"measurement": "Activity", "setting": "[14]", "value": "inactive"}, {"measurement": "ΔTm", "setting": "[15]", "value": "> 2", "unit": "°C"}, {"measurement": "Activity", "setting": "[16]", "value": "inactive"}, {"measurement": "Activity", "setting": "[17]", "value": "Toxic"}, {"measurement": "Activity", "setting": "[18]", "value": "inactive"}, {"measurement": "Activity", "setting": "[19]", "value": "Active"}, {"measurement": "Activity", "setting": "[20]", "value": "inactive"}, {"measurement": "Activity", "setting": "[21]", "value": "inactive"}, {"measurement": "inhibition", "setting": "[22]", "value": "inactive"}, {"measurement": "inhibition", "setting": "[23]", "value": "Dose-Dependent Effect"}, {"measurement": "Activity", "setting": "[24]", "value": "inactive"}, {"measurement": "ΔTm", "setting": "[25]", "value": "> 2", "unit": "°C"}, {"measurement": "Activity", "setting": "[26]", "value": "inactive"}, {"measurement": "Activity", "setting": "[27]", "value": "inactive"}, {"measurement": "Activity", "setting": "[28]", "value": "inactive"}, {"measurement": "inhibition", "setting": "[29]", "value": "Dose-Dependent Effect"}]}]}
